According to ChEMBL document CHEMBL1781999, “Lead optimization of aryl and aralkyl amine-based triazolopyrimidine inhibitors of Plasmodium falciparum dihydroorotate dehydrogenase with antimalarial activity in mice” (J Med Chem, 2011):
In brackets after ≈: the same amount, converted by molar mass.

Legend:
[1] = target: T1, Dihydroorotate dehydrogenase (Plasmodium falciparum, UniProt Q54A96); test: Inhibition of His6-tagged recombinant Plasmodium falciparum dihydroorotate dehydrogenase expressed in Escherichia coli using L-dihydroorotate as substrate after 5 to 10 mins by DCIP dye-based assay
T1 sequence (Q54A96 whole entry): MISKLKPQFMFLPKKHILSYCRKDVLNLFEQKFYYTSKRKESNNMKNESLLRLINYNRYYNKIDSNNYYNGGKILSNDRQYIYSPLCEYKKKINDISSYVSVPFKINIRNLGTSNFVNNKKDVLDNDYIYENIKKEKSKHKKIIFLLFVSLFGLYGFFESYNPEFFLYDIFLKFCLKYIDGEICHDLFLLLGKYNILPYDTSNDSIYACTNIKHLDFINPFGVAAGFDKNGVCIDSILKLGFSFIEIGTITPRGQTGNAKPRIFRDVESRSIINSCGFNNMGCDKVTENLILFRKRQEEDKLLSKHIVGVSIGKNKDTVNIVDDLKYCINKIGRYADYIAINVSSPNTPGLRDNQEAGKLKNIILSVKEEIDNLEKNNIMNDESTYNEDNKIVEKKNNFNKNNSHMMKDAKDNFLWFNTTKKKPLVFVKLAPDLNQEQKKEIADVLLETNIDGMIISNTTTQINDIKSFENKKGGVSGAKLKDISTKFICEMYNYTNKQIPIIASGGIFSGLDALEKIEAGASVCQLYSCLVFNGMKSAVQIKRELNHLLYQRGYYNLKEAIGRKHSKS

Plasmodium falciparum = test: Antimalarial activity against Plasmodium falciparum 3D7 infected in human A positive erythrocytes by [3H]hypoxanthine uptake assay in presence of serum in medium; assay type: functional, organism-based
Procedure, shortened: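 Growth read by [3H]-hypoxanthine uptake. Each concentration run in quadruplicate and fitted to a four-parameter variable-slope log[I]-response model for 50% growth inhibition.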

Liver microsomes = test: Intrinsic clearance in human liver microsome assessed per mg of protein at 1 uM after 60 mins by LC-MS analysis; assay type: ADME; details: microsomes, 1 h, 1 µM
Procedure, shortened: (§1)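 Microsomal stability. Compound at 1 μM with liver microsomes (0.4 mg/mL protein) in 0.1 M phosphate pH 7.4 at 37 °C. Started with an NADPH-regenerating system plus MgCl2; controls lacked NADPH. Quenched with cold acetonitrile at time points up to 60 min. Parent loss measured by LC-MS and fitted to exponential decay to give CLint.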

[2] = target: Dihydroorotate dehydrogenase (quinone), mitochondrial (Homo sapiens, UniProt Q02127); test: Inhibition of His6-tagged recombinant human dihydroorotate dehydrogenase expressed in Escherichia coli using L-dihydroorotate as substrate after 5 to 10 mins by DCIP dye-based assay
[3] = Aqueous solubility of the compound in phosphate buffer at pH 6.5; assay type: physicochemical
Procedure, shortened: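 Non-equilibrium solubility. Concentrated DMSO stocks were diluted into pH 6.5 phosphate buffer (final DMSO 1% v/v) and precipitation was monitored by nephelometry. Solubility is given as the concentration range just before a turbidity signal rose above background.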

[4] = Inhibition of His6-tagged recombinant Plasmodium berghei dihydroorotate dehydrogenase expressed in Escherichia coli using L-dihydroorotate as substrate after 10 to 15 mins by DCIP dye-based assay; details: in the assay text read “5 to 10 mins” for “10 to 15 mins”
Procedure, shortened: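 Truncated soluble enzyme lacking the N-terminal membrane domain. Final concentrations: 0.2 mM L-dihydroorotate, 0.02 mM CoQD, 0.12 mM DCIP. Reaction started with 10 nM enzyme and read at 600 nm for 5–10 min at 20 °C. Inhibitor 0.01–100 μM in 3-fold steps, in triplicate. IC50 from a three-parameter fit of vi/vo from initial rates.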

[5] = Partition coefficient, log D of the compound at pH 7.4 by UV-HPLC analysis; details: octanol/water
Liver = test: Intrinsic clearance in mouse liver microsome assessed per mg of protein at 1 uM after 60 mins by LC-MS analysis; assay type: ADME; details: microsomes, 1 h
Procedure, shortened: as §1

[6] = Plasma protein binding in human by albumin chromatographic method; assay type: ADME, cell-free; details: read-out: PPB (converted)
[7] = Inhibition of His6-tagged recombinant Plasmodium berghei dihydroorotate dehydrogenase expressed in Escherichia coli using L-dihydroorotate as substrate after 5 to 10 mins by DCIP dye-based assay
[8] = phosphate buffer, read-out: solubility

Chain of Dihydroorotate dehydrogenase (quinone), mitochondrial (Q02127 whole entry): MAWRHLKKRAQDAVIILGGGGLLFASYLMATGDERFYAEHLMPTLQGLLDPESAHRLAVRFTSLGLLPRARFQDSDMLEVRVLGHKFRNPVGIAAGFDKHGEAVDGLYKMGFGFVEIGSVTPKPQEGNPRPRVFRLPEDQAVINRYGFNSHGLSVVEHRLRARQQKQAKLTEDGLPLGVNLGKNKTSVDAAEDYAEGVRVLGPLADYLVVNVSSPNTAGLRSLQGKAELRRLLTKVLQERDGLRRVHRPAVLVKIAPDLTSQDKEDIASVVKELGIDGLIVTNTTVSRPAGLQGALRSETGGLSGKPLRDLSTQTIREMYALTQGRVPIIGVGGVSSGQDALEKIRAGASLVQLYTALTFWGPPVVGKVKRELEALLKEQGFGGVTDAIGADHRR

Structure (SMILES)	IC50 [1]	EC50 (Plasmodium falciparum)	IC50 [2]	IC50 [4]	also measured
Cc1cc(NC2CCCCCCC2)n2ncnc2n1	> 100000 nM				
Cc1cc(Nc2ccc(OC(C)(C)C)cc2)n2ncnc2n1	44000 nM	> 10 µM			
Cc1cc(Nc2ccc3c(c2)OCO3)n2ncnc2n1	1600 nM	21 µM	> 100 µM	55 µM	CL (Liver microsomes): 11 µL/min/mg; solubility [3, 8]: 186 µM (≈ 50.1 µg/mL); logD [5]: 1.6
CCc1c(C)nc2ncnn2c1Nc1ccc(OC(F)(F)F)cc1		> 10 µM	> 100 µM	5.7 µM	
Cc1cc(NC2CC2)n2ncnc2n1	> 100000 nM				
Cc1cc(NCc2ccccc2)n2ncnc2n1	> 100000 nM	> 10 µM			
C=Cc1ccc(Nc2cc(C)nc3ncnn23)cc1		0.34 µM	> 100 µM	4.5 µM	CL (Liver microsomes): 32 µL/min/mg; CL (Liver): 168 µL/min/mg; solubility [3, 8]: 25 µM (≈ 6.28 µg/mL); logD [5]: 2.4; fraction unbound [6]: 0.156
Cc1ccc(Nc2c3c(nc4ncnn24)CCC3)cc1F		8.3 µM	> 100 µM	1.3 µM	
CCCCc1ccc(Nc2cc(C)nc3ncnn23)cc1	280 nM	4.8 µM	> 100 µM	5.25 µM	CL (Liver microsomes): 36 µL/min/mg; solubility [3, 8]: 11 µM (≈ 3.09 µg/mL); logD [5]: 3.6; fraction unbound [6]: 0.033
CCc1nc(N)nc(N)c1-c1ccc(Cl)cc1 [PYRIMETHAMINE]		0.023 µM			fraction unbound [6]: 0.13
Cc1cc(Nc2ccc(CC(F)(F)F)cc2)n2ncnc2n1	2500 nM			8.8 µM	
Cc1cc(Nc2ccc(C3CC3)cc2)n2ncnc2n1	420 nM	1.4 µM	> 100 µM	2.9 µM	CL (Liver microsomes): 53 µL/min/mg; CL (Liver): 287 µL/min/mg; solubility ([3]; buffer): > 377 µM; logD [5]: 2.7; fraction unbound [6]: 0.132
CCCCCCCNc1cc(C)nc2ncnn12	8600 nM	13 µM		55 µM	
Cc1cc(NC2Cc3ccc(Br)cc3C2)n2ncnc2n1 (stereo not given)	1200 nM	6.6 µM	> 50 µM	3.3 µM	
Cc1cc(Nc2ccc(NC(C)(C)C)cc2)n2ncnc2n1	> 50000 nM	> 5 µM			IC50 [7]: > 100 µM
CCCc1ccc(Nc2cc(C)nc3ncnn23)cc1	990 nM	6.8 µM	> 100 µM	9 µM	CL (Liver microsomes): 36 µL/min/mg; solubility [3, 8]: 187 µM (≈ 50 µg/mL); logD [5]: 3.1; fraction unbound [6]: 0.065
FC(F)(F)c1ccc(Nc2cc(C(F)(F)F)nc3ncnn23)cc1	1700 nM	> 10 µM	> 100 µM	2.3 µM	
Cc1cc(Nc2ccc(N3CCOCC3)cc2)n2ncnc2n1	> 100000 nM	> 10 µM			IC50 [7]: > 100 µM
Cc1cc(NCCc2ccccc2)n2ncnc2n1	15000 nM	> 20 µM		27 µM	
Cc1cc(NCc2ccc(C(F)(F)F)cc2)n2ncnc2n1	> 100000 nM				IC50 [7]: > 100 µM
Cc1cc(Nc2ccc3ccccc3c2)n2ncnc2n1					solubility [3, 8]: 45 µM (≈ 12.4 µg/mL); logD [5]: 3.2; fraction unbound [6]: 0.062
Cc1cc(Nc2ccc(C(C)(C)C#N)cc2)n2ncnc2n1		3.7 µM			
Cc1cc(NC2CCCCCCCCCCC2)n2ncnc2n1	58000 nM				
Cc1cc(Nc2ccc(N3CCCC3)cc2)n2ncnc2n1	3500 nM	> 20 µM		> 50 µM	
Cc1cc(NOc2ccccc2)n2ncnc2n1	> 100000 nM				IC50 [7]: > 100 µM
Cc1cc(NC2CCc3cc(Cl)ccc3C2)n2ncnc2n1 (stereo not given)	670 nM	10 µM			IC50 [7]: 10 µM

Structure (SMILES)	IC50 [1]	EC50 (Plasmodium falciparum)	IC50 [2]	IC50 [4]	also measured
Cc1cc(Nc2ccc3c(c2)CCC3)n2ncnc2n1	220 nM	0.8 µM	> 100 µM	1 µM	CL (Liver microsomes): 77 µL/min/mg; CL (Liver): 341 µL/min/mg; solubility [3, 8]: 47 µM (≈ 12.5 µg/mL); logD [5]: 2.9; fraction unbound [6]: 0.075
Cc1cc(Nc2ccc(C(C)(C)C)cc2)n2ncnc2n1	78 nM	0.32 µM	> 100 µM	0.4 µM	CL (Liver microsomes): 43 µL/min/mg; solubility [3, 8]: 11 µM (≈ 3.09 µg/mL); logD [5]: 3.4; fraction unbound [6]: 0.068
Cc1cc(Nc2ccc(N(C)C)cc2)n2ncnc2n1	820 nM	2.7 µM	> 100 µM	12 µM	CL (Liver microsomes): 9 µL/min/mg; CL (Liver): 226 µL/min/mg; solubility [3, 8]: 93 µM (≈ 25 µg/mL); logD [5]: 2.2
CCc1cc(Nc2ccc(C(F)(F)F)cc2)n2ncnc2n1	780 nM	2.3 µM	> 100 µM	2 µM	
Cc1cc(Nc2ccc(OCc3ccccc3)cc2)n2ncnc2n1	5400 nM	> 10 µM			IC50 [7]: > 100 µM
CCCCCCc1ccc(Nc2cc(C)nc3ncnn23)cc1	4200 nM	> 5 µM		20 µM	
CCCCCc1ccc(Nc2cc(C)nc3ncnn23)cc1	820 nM	> 5 µM	> 100 µM	22 µM	
CCc1ccc(Nc2cc(C)nc3ncnn23)cc1	610 nM	3.3 µM	> 100 µM	3.9 µM	CL (Liver microsomes): 61 µL/min/mg; solubility [3, 8]: 25 µM (≈ 6.33 µg/mL); logD [5]: 2.6; fraction unbound [6]: 0.12
Cc1cc(NC2Cc3ccc(F)cc3C2)n2ncnc2n1 (stereo not given)	610 nM	1.3 µM	> 50 µM	1.4 µM	
Cc1cc(Nc2ccc3[nH]c(C(F)(F)F)nc3c2)n2ncnc2n1	21000 nM	25 µM		> 50 µM	
Cc1cc(NC2CCC2)n2ncnc2n1	> 100000 nM				
COc1cc2c(cc1OC)CC(Nc1cc(C)nc3ncnn13)C2	4600 nM	7.7 µM		41 µM	
CCCCCCCCc1ccc(Nc2cc(C)nc3ncnn23)cc1	> 50000 nM	> 5 µM			IC50 [7]: > 100 µM
Cc1cc(NC2CCc3cc(F)ccc3C2)n2ncnc2n1 (stereo not given)	630 nM	2.5 µM		1.9 µM	
Cc1cc(NCc2ccc(F)cc2)n2ncnc2n1	> 100000 nM	> 10 µM			
FC(F)(F)c1ccc(Nc2cc(Cl)nc3ncnn23)cc1	170 nM	3.4 µM	> 100 µM	0.13 µM	
CCCCCCCc1ccc(Nc2cc(C)nc3ncnn23)cc1	24000 nM	> 5 µM		> 50 µM	
Cc1cc(NC2CCCCC2)n2ncnc2n1	> 100000 nM				
Cc1cc(NC2CCCCCC2)n2ncnc2n1	> 100000 nM				
Cc1cc(Nc2ccc(Cl)c(F)c2)n2ncnc2n1	550 nM	3.5 µM	> 50 µM	1.3 µM	
Cc1cc(Nc2ccc(C(F)(F)F)c(C(F)(F)F)c2)n2ncnc2n1	540 nM	2.3 µM		0.55 µM	
C#Cc1ccc(Nc2cc(C)nc3ncnn23)cc1	1100 nM	5.1 µM	> 100 µM	4.1 µM	CL (Liver microsomes): 8 µL/min/mg; CL (Liver): 27 µL/min/mg; solubility [3, 8]: 100 µM (≈ 24.9 µg/mL); logD [5]: 2.2; fraction unbound [6]: 0.182
Cc1cc(Nc2ccc(SC(F)(F)F)cc2)n2ncnc2n1	610 nM	0.27 µM	> 50 µM	1.2 µM	CL (Liver microsomes): < 5 µL/min/mg; CL (Liver): 119 µL/min/mg; solubility [3, 8]: 5 µM (≈ 1.63 µg/mL); fraction unbound [6]: 0.039
Cc1cc(NC2CCCC2)n2ncnc2n1	> 100000 nM				
CCc1c(C)nc2ncnn2c1Nc1ccc(C(C)C)cc1	1700 nM	> 10 µM	> 100 µM	4.5 µM	
